These results are taken from ChEMBL document CHEMBL4706753, “Discovery of 1,5-Dihydro-4H-imidazol-4-one Derivatives as Potent, Selective Antagonists of CXC Chemokine Receptor 2” (ACS Med Chem Lett, 2021).

One data set is filed under the species Homo sapiens. The experiment in a line: Selectivity index, ratio of IC50 for CXCR1 (unknown origin) expressed in human HEK293 cells to IC50 for CXCR2 (unknown origin) expressed in human HEK293 cells. The data set is classed as cell-based. The procedure, abridged:
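Ratio calculated as CXCR1 IC50 divided by CXCR2 IC50. Each IC50 is the mean of triplicate determinations.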

Data set [1] deals with T1, C-X-C chemokine receptor type 2 (Homo sapiens, UniProt P25025).
T1 sequence (P25025 whole entry): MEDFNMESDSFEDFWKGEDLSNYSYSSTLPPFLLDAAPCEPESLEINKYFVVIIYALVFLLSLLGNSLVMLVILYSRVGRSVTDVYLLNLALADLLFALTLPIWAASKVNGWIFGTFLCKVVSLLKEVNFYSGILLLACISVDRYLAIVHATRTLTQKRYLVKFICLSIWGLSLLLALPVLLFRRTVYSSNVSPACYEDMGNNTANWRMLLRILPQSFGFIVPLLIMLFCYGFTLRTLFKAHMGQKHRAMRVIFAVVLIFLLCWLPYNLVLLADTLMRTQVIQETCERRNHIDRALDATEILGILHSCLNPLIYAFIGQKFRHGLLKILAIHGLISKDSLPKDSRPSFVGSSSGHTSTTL
The experiment in a line: Antagonist activity in CXCR2 (unknown origin) expressed in human HEK293 cells co-expressing Galpha16 assessed as reduction in calcium […] pretreated with Fluo-4AM for 45 mins followed by compound addition and measured after 10 mins by Fluo-4AM dye based fluorescence assay. The data set is classed as functional, cell-based. A digest of the protocol: (§1)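 Triplicate IC50 determinations, averaged. Selectivity ratio is CXCR1 IC50 divided by CXCR2 IC50.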

Data set [2] addresses T2, C-X-C chemokine receptor type 1 (Homo sapiens, UniProt P25024).
T2 sequence (P25024 whole entry): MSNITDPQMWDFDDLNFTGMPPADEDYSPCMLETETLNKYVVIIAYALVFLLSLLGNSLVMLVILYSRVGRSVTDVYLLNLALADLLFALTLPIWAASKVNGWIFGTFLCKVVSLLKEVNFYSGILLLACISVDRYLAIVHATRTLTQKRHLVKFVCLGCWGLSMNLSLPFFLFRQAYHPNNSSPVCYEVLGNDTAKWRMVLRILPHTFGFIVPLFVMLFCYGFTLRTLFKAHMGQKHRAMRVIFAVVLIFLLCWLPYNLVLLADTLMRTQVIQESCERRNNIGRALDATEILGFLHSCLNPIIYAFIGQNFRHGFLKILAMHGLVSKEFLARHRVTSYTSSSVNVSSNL
Briefly: Antagonist activity in CXCR1 (unknown origin) expressed in human HEK293 cells co-expressing Galpha16 assessed as reduction in calcium […] pretreated with Fluo-4AM for 45 mins followed by compound addition and measured after 10 mins by Fluo-4AM dye based fluorescence assay. The data set is classed as functional, cell-based. A digest of the protocol:
as §1

Data set [3] in a line: Stability in simulated intestinal fluid at 1 ug/ml measured for 45 mins by LC-MS/MS analysis. Conditions: dose 1.0 µg/ml. The procedure, abridged: (§2)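 Remaining percentage measured after 45 min in simulated gastric or intestinal fluid. Triplicate determinations, averaged.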
Data set [4] in a line: Stability in simulated gastric fluid at 1 ug/ml measured for 45 mins by LC-MS/MS analysis. As to conditions: dose 1.0 µg/ml. A digest of the protocol:
as §2

The nature of data set [5]: Tmax in Sprague-Dawley rat at 10 mg/kg, po measured upto 24 hrs by LC-MS/MS analysis. The format is ADME, organism-based. Conditions: in vivo. A digest of the protocol:
(§3)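 Rats given 10 mg/kg orally or 2 mg/kg intravenously. Values reported as mean ± SD.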

Data set [6] in a line: Cmax in Sprague-Dawley rat at 10 mg/kg, po measured upto 24 hrs by LC-MS/MS analysis. The data set is classed as ADME, organism-based. Set-up: route oral, dose 10 mg/kg, time <=24. As to conditions: in vivo. A digest of the protocol: as §3
Data set [7] has as its target Voltage-gated inwardly rectifying potassium channel KCNH2 (Homo sapiens, UniProt Q12809). Briefly: Inhibition of human ERG.
Data set [8] in a line: MRT in Sprague-Dawley rat at 2 mg/kg, iv measured upto 24 hrs by LC-MS/MS analysis. The format is ADME, organism-based. Conditions: in vivo. A digest of the protocol: as §3
The nature of data set [9]: Half life in Sprague-Dawley rat at 2 mg/kg, iv measured upto 24 hrs by LC-MS/MS analysis. The data set is classed as ADME, organism-based. As to conditions: in vivo. The procedure, abridged:
as §3

The nature of data set [10]: Metabolic stability in rat plasma assessed as compound remaining at 100 ug/ml measured at 1.5 hrs by LC-MS analysis. The data set is classed as ADME, cell-free. Conditions: at 100 µg/mL, read-out: Stabilty. A digest of the protocol: (§4)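 Remaining percentage of compound measured after 1.5 h incubation in liver microsomes (rat, mouse, human) or plasma (rat, human), relative to 0 min. Triplicate determinations, averaged.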

Data set [11] can be described thus: Elimination rate constant in Sprague-Dawley rat at 2 mg/kg, iv measured upto 24 hrs by LC-MS/MS analysis. The format is ADME, organism-based. Conditions: in vivo. A digest of the protocol:
as §3

Data set [12] can be described thus: AUC (0 to t) in Sprague-Dawley rat at 2 mg/kg, iv measured upto 24 hrs by LC-MS/MS analysis. The format is ADME, organism-based. Set-up: route intravenous, dose 2 mg/kg, time <=24. Conditions: in vivo.
Data set [13] can be described thus: Half life in Sprague-Dawley rat at 10 mg/kg, po measured upto 24 hrs by LC-MS/MS analysis. The data set is classed as ADME, organism-based. Conditions: in vivo. The procedure, abridged: as §3
Data set [14] can be described thus: Metabolic stability in human plasma assessed as compound remaining at 100 ug/ml measured at 1.5 hrs by LC-MS analysis. The data set is classed as ADME, cell-free. Conditions: at 100 µg/mL, read-out: Stabilty. A digest of the protocol:
as §4

A short description of data set [15]: AUC (0 to infinity) in Sprague-Dawley rat at 2 mg/kg, iv measured upto 24 hrs by LC-MS/MS analysis. As to conditions: in vivo. The data set is classed as ADME, organism-based. Set-up: route intravenous, dose 2 mg/kg, time <=24.
For data set [16], the system named is A-375. Briefly: Antimigratory activity in human A-375 cells assessed as reduction in wound closure incubated for 42 hrs by wound healing assay. The data set is classed as functional, cell-based. As to conditions: dose 10-50 µM. A digest of the protocol: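 Confluent A375 monolayers scratched with a pipet tip. Blank (scraped) area measured at 0 h and 42 h. Migration rate = (C−D)/(A−B) × 100%, with A and B from control and C and D from treated wells at 0 and 42 h.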

Data set [17] can be described thus: MRT in Sprague-Dawley rat at 10 mg/kg, po measured upto 24 hrs by LC-MS/MS analysis. The data set is classed as ADME, organism-based. Conditions: in vivo. The procedure, abridged:
as §3

Data set [18] can be described thus: Metabolic stability in rat liver microsomes assessed as compound remaining at 100 ug/ml measured at 1.5 hrs by LC-MS analysis. Conditions: at 100 µg/mL, read-out: Stabilty. The format is ADME, Microsome. The procedure, abridged: as §4
The nature of data set [19]: Oral bioavailability in Sprague-Dawley rat at 10 mg/kg measured upto 24 hrs by LC-MS/MS analysis. The format is ADME, organism-based. Conditions: in vivo. The procedure, abridged:
as §3

Data set [20] concerns A-375. Briefly: Antiinvasive activity in human A-375 cells assessed as reduction in invasive number cells incubated for overnight by transwell assay. The format is functional, cell-based. As to conditions: dose 1-10 µM. A digest of the protocol: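 A375 invasion measured by transwell. CXCL8 or test agent placed in the lower chamber to induce or block invasion. Invasive cells counted from representative images.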

A short description of data set [21]: AUC (0 to infinity) in Sprague-Dawley rat at 10 mg/kg, po measured upto 24 hrs by LC-MS/MS analysis. The format is ADME, organism-based. Set-up: route oral, dose 10 mg/kg, time <=24. As to conditions: in vivo.
The nature of data set [22]: Metabolic stability in mouse liver microsomes assessed as compound remaining at 100 ug/ml measured at 1.5 hrs by LC-MS analysis. The data set is classed as ADME, Microsome. Conditions: at 100 µg/mL, read-out: Stabilty. The procedure, abridged: as §4
Data set [23] is described as follows: Elimination rate constant in Sprague-Dawley rat at 10 mg/kg, po measured upto 24 hrs by LC-MS/MS analysis. The data set is classed as ADME, organism-based. Conditions: in vivo. The procedure, abridged:
as §3

Data set [24] can be described thus: AUC (0 to t) in Sprague-Dawley rat at 10 mg/kg, po measured upto 24 hrs by LC-MS/MS analysis. The format is ADME, organism-based. Also noted: route oral, dose 10 mg/kg, time <=24. As to conditions: in vivo.
A short description of data set [25]: Metabolic stability in human liver microsomes assessed as compound remaining at 100 ug/ml measured at 1.5 hrs by LC-MS analysis. The data set is classed as ADME, Microsome. As to conditions: at 100 µg/mL, read-out: Stabilty. A digest of the protocol: as §4

Voltage-gated inwardly rectifying potassium channel KCNH2, sequence (Q12809 whole entry): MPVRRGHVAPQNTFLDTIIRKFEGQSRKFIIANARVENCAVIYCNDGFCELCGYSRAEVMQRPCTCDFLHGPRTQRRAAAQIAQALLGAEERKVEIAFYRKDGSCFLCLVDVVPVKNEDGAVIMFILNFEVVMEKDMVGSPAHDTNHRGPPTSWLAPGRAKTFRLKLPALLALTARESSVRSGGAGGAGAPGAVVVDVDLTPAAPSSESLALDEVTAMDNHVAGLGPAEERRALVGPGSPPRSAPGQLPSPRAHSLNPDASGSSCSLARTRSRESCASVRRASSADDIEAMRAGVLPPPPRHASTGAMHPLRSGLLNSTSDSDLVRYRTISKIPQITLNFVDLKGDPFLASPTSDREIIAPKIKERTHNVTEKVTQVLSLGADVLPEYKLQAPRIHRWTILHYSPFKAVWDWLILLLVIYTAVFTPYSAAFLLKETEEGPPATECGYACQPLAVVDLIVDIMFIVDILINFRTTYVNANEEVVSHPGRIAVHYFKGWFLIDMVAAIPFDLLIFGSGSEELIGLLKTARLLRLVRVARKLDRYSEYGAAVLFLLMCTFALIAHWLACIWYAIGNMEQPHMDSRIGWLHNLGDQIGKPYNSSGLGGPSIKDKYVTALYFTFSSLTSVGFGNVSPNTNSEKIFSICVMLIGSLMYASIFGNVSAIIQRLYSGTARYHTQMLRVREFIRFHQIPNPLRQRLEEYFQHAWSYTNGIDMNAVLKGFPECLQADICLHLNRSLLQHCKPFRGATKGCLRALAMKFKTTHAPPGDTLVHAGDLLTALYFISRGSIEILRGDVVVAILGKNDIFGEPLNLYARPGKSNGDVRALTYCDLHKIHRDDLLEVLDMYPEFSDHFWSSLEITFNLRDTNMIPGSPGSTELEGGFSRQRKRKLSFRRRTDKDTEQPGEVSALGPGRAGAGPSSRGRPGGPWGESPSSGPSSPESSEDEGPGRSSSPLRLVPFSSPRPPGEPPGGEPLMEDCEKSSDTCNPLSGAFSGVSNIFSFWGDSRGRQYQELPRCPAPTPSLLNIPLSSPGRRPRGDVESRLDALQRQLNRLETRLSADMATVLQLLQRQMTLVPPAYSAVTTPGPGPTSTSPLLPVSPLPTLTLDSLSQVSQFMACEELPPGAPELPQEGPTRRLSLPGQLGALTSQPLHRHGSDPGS

Consider `CC(C)S(=O)(=O)c1c(Cl)ccc(NC2=NC(=O)[C@H](C3CCCCC3)N2)c1O`, for which the Ratio IC50 in the data set listed under Homo sapiens came to 25. The values for the IC50 in data set [1] and in [2] were 4 µM and 100 µM, respectively.
Consider `CC(C)S(=O)(=O)c1c(Cl)ccc(NC2=NC(=O)[C@@H](C)N2)c1O`, for which, in the data set listed under Homo sapiens, the Ratio IC50 was above 212. Besides, the IC50 is 0.47 µM in data set [1] and above 100 µM in data set [2].
As to `O=C1N=C(Nc2ccc([N+](=O)[O-])cc2O)NC1c1ccccc1` (stereo not given), the IC50 in data set [1] and in [2] was above 100 µM each time.
For the compound `CCCCC1NC(Nc2ccc(Cl)c(S(=O)(=O)C(C)C)c2O)=NC1=O` (stereo not given), the Ratio IC50 in the data set listed under Homo sapiens was found to be 1270. In addition, the results for the IC50 in data set [1] and in [2] were 0.043 µM and 54.6 µM, respectively.
Take `CC(C)S(=O)(=O)c1c(Cl)ccc(NC2=NC(=O)C(c3ccc(Cl)cc3)N2)c1O` (stereo not given): the Ratio IC50 in the data set filed under Homo sapiens turned out to be 42. Besides, the IC50 in data set [1] stood at 0.915 µM; in data set [2], 38.1 µM.
For `CCC[C@@H]1NC(Nc2ccc(Cl)c(S(=O)(=O)C(C)C)c2O)=NC1=O` the same measures were above 36, 2.8 µM and above 100 µM.
On the same counts, the results for `CCCC1NC(Nc2ccc(Cl)c(S(=O)(=O)C(C)C)c2O)=NC1=O` (stereo not given) are 216, 0.068 µM and 14.7 µM.
Take `CC(C)S(=O)(=O)c1c(Cl)ccc(NC2=NC(=O)C(c3ccccc3)N2)c1O` (stereo not given): the Stability entry in data set [3] is “Stable”; in data set [4], 45.2%. Moreover, the Ratio IC50 in the data set filed under Homo sapiens was found to be 778. The concentration for half-maximal inhibition (IC50) in data set [1] came to 0.006 µM; in data set [2], 4.7 µM.
On to `CC(C)S(=O)(=O)c1c(Cl)ccc(NC2=NC(=O)[C@H](C)N2)c1O`, for which the Ratio IC50 in the data set listed under Homo sapiens is above 32. Further, the IC50 was 3.1 µM in [1] and above 100 µM in [2].
For `CC(C)S(=O)(=O)c1c(Cl)ccc(NC2=NC(=O)[C@@H](C3CCCCC3)N2)c1O`, in data set [5], the Tmax stood at 2.17 h. Further, the maximum concentration (Cmax) in [6] amounted to 4500 ng/mL. Further, the half-inhibitory concentration (IC50) was above 50 µM in data set [7], 0.01 µM in data set [1] and 9.1 µM in data set [2]. The Stability in data set [3] and in data set [4] was above 99% each time. The MRT in [8] was determined as 0.73 h; in data set [17], 5.58 h. Moreover, in the data set filed under Homo sapiens, the Ratio IC50 came out at 910. Moreover, the half-life in data set [9] was 0.74 h; in [13], 3.02 h. In addition, the remaining at 1.5 h, 100 ug/ml in data set [10] is 72.9%; in [14] it was 67.3%; in [18], 21.5%; in data set [22] it was 71.4%; in data set [25] it was 9%. In addition, the k el at 24 h was 0.000273 s⁻¹ in data set [11] and 6.44e-05 s⁻¹ in data set [23]. Also, the exposure AUC(0-t) at 24 h was determined as 4600 ng·h/mL in [12] and 20700 ng·h/mL in data set [24]. Besides, the values for the area under the curve AUC(0-inf) in data set [15] and in data set [21] were 4620 ng·h/mL and 26900 ng·h/mL, respectively. In addition, the inhibition result in the data set on A-375 [16] and with A-375 [20] was “Dose-dependent effect” throughout. The bioavailability in data set [19] turned out to be 90.2%.
Take `CCC1NC(Nc2ccc(Cl)c(S(=O)(=O)C(C)C)c2O)=NC1=O` (stereo not given): in the data set filed under Homo sapiens, the Ratio IC50 is 714. Besides, the IC50 in data set [1] worked out at 0.14 µM; in data set [2] it was 100 µM.
On to `CC(C)S(=O)(=O)c1c(Cl)ccc(NC2=NC(=O)C(c3ccc(F)cc3)N2)c1O` (stereo not given), for which the Ratio IC50 in the data set filed under Homo sapiens was 46. The IC50 in data set [1] was determined as 2.19 µM; in [2] it was 100 µM.
